This note sets out measurements from ChEMBL document CHEMBL1148699, “Characterization of the intracellular mechanisms involved in the antiaggregant properties of cinnamtannin B-1 from bay wood in human platelets” (2007).

SMILES strings stand for the structures. The source made the active and inactive calls. The rule behind the calls is not given here.

The subject of assay [1] is Platelet. As to the kind of experiment: Effect on rate of thrombin-induced human platelet aggregation at 10 uM after 10 mins. The class given is functional. The method in brief: (§1)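 Washed human platelets (aspirin 100 µM and apyrase in PRP) suspended in HBS pH 7.45 with 1 mM Ca2+. Preincubated 10 min with 10 µM agent or DMSO vehicle, then stimulated with 0.1 U/mL thrombin at 37 °C with stirring at 1200 rpm in an aggregometer. Lag time, % rate and % aggregation read from traces; mean ± SEM of four determinations.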

Assay [2] deals with Platelet. The experiment in a line: Effect on thrombin-induced human platelet aggregation assessed as lag time at 10 uM after 10 mins. The class given is functional. The method in brief: as §1
Assay [3] concerns Platelet. As to the kind of experiment: Effect on thrombin-induced human platelet aggregation at 10 uM after 10 mins. The class given is functional. In short, it runs like this: as §1
Assay [4] has as its system Platelet. The experiment in a line: Effect on thrombin-induced human platelet aggregation in presence of colchicine. The class given is functional. The method in brief: (§2)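 Washed human platelets in HBS with 1 mM Ca2+. Treated with 10 µM compound for 30 min, plus either 300 U/mL catalase for 10 min or 100 µM colchicine for 2 h; controls received each agent alone or vehicle. Thrombin 0.1 U/mL at 37 °C, stirring at 1200 rpm. Lag time, % rate and % aggregation recorded; mean ± SEM, six determinations.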

Assay [5] addresses Tyrosine-protein kinase BTK (Homo sapiens) (UniProt Q06187). As to the kind of experiment: Effect on thrombin-induced Btk activation at 10 uM after 30 mins. The method in brief: (§3)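 Platelets in HBS with 1 mM Ca2+ held 30 min at 37 °C with 10 µM compound, alone or with 300 U/mL catalase (10 min). Samples taken 10 s before and 30 s after 0.1 U/mL thrombin, lysed in Laemmli buffer. Western blot for phospho-Btk Y223, reprobed for total Btk. Densitometry as % of resting control; mean ± SEM, four experiments.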

Assay [6] relates to Platelet. The experiment in a line: Effect on thrombin-induced human platelet aggregation at 0.1 uM. The class given is functional. The method in brief:
(§4)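 Washed human platelets (from aspirin- and apyrase-treated PRP) in HEPES-buffered saline, pH 7.45, with 1 mM Ca2+. Preincubated 30 min with 0.1-10 µM compound (10 mM DMSO stock) or vehicle. Stimulated with 0.1 U/mL thrombin or 10 µM ADP. Read in an aggregometer at 37 °C, stirred at 1200 rpm, as lag time, % rate and % aggregation. Mean ± SEM, six determinations.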

Assay [7] has as its system Platelet. As to the kind of experiment: Effect on thrombin-induced human platelet aggregation assessed as lag time at 1.0 uM. The class given is functional. The method in brief: as §4
Assay [8] has as its target Proto-oncogene tyrosine-protein kinase Src (Homo sapiens) (UniProt P12931). As to the kind of experiment: Inhibition of thrombin-induced pp60src activation in presence of catalase. The method in brief: (§5)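 Platelets in HBS with 1 mM Ca2+ pretreated 30 min at 37 °C with 10 µM compound, alone or with 300 U/mL catalase (10 min). Sampled 10 s before and 60 s after 0.1 U/mL thrombin. SDS-PAGE and immunoblot with anti-phospho-c-Src Y416, reprobed for total pp60src. Densitometry as % of untreated resting cells; mean ± SEM, four experiments.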

Assay [9] deals with Platelet. The experiment in a line: Effect on thrombin-induced human platelet aggregation at 10 uM. The class given is functional. The method in brief: as §4
Assay [10] relates to Platelet. The experiment in a line: Effect on rate of thrombin-induced human platelet aggregation at 1.0 uM. The class given is functional. The method in brief:
as §4

In assay [11] the test system is Platelet. The experiment in a line: Reduction of thrombin-induced phosphotyrosine content in human platelets at 10 uM after 30 mins.
For assay [12], the system named is Platelet. As to the kind of experiment: Effect on thrombin-induced microtubular reorganization at 10 uM after 30 mins. The class given is functional, Homo sapiens. In short, it runs like this:
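Platelets pretreated with 10 µM compound for 30 min at 37 °C, then 0.1 U/mL thrombin for 1 min in HBS at 2 × 10^7 cells/mL. Fixed in an equal volume of ice-cold 3% formaldehyde in PBS for 10 min, permeabilized with 0.025% NP40, stained 30 min with 1 µM Oregon Green 488 paclitaxel. Fluorescence at ex 488/em 522 nm; n = 6.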

Assay [13] deals with Platelet. As to the kind of experiment: Effect on thrombin-induced human platelet aggregation at 1.0 uM. The class given is functional. In short, it runs like this:
as §4

The test system of assay [14] is Platelet. As to the kind of experiment: Effect on rate of thrombin-induced human platelet aggregation at 0.1 uM. The class given is functional. The method in brief: as §4
Assay [15] concerns Platelet. The experiment in a line: Effect on thrombin-induced human platelet aggregation assessed as lag time in presence of colchicine. The class given is functional. In short, it runs like this: as §2
Assay [16] has as its system Platelet. As to the kind of experiment: Effect on ADP-induced human platelet aggregation assessed as lag time at 10 uM. The class given is functional. In short, it runs like this: as §4
Assay [17] addresses Tyrosine-protein kinase BTK (Homo sapiens) (UniProt Q06187). As to the kind of experiment: Effect on thrombin-induced Btk activation in presence of catalase. The method in brief:
as §3

Assay [18] relates to Platelet. The experiment in a line: Effect on of ADP-induced human platelet aggregation at 10 uM. The class given is functional. In short, it runs like this: as §4
Assay [19] deals with Platelet. The experiment in a line: Effect on thrombin-induced human platelet aggregation in presence of catalase. The class given is functional. In short, it runs like this:
as §2

For assay [20], the target named is Proto-oncogene tyrosine-protein kinase Src (Homo sapiens) (UniProt P12931). The experiment in a line: Inhibition of thrombin-induced pp60src activation at 10 uM after 30 mins. The method in brief:
as §5

Assay [21] concerns Platelet. The experiment in a line: Effect on thrombin-induced human platelet aggregation assessed as lag time at 0.1 uM. The class given is functional. In short, it runs like this: as §4
Assay [22] concerns Platelet. The experiment in a line: Effect on rate of thrombin-induced human platelet aggregation at 10 uM. The class given is functional. In short, it runs like this:
as §4

Assay [23] concerns Platelet. The experiment in a line: Effect on rate of thrombin-induced human platelet aggregation in presence of colchicine. The class given is functional. In short, it runs like this: as §2
Assay [24] has as its system Platelet. The experiment in a line: Effect on thrombin-induced human platelet aggregation assessed as lag time at 10 uM. The class given is functional. In short, it runs like this:
as §4

The subject of assay [25] is Platelet. As to the kind of experiment: Effect on thrombin-induced human platelet aggregation assessed as lag time in presence of catalase. The class given is functional. The method in brief:
as §2

The subject of assay [26] is Platelet. The experiment in a line: Effect on rate of ADP-induced human platelet aggregation at 10 uM. The class given is functional. The method in brief: as §4
Assay [27] has as its system Platelet. The experiment in a line: Effect on rate of thrombin-induced human platelet aggregation in presence of catalase. The class given is functional. In short, it runs like this: as §2
The test system of assay [28] is Platelet. As to the kind of experiment: Effect on thrombin-induced calcium mobilization in human platelets. The class given is functional, cell-based. In short, it runs like this:
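Platelets loaded with 2 µM fura-2/AM for 45 min at 37 °C, 2 × 10^8 cells/mL, stirred at 37 °C. Exposed to 10 µM compound for 30 min. Ca2+-free medium with 100 µM EGTA, then 0.1 U/mL thrombin. Excitation 340/380 nm, emission 505 nm; ratio calibrated to [Ca2+]i. Peak rise above basal taken; n = 6.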
(A change in cytosolic calcium serves as a functional read-out for many receptors and channels.)

Chain of Proto-oncogene tyrosine-protein kinase Src (Homo sapiens) (P12931 2-536 limits assumed): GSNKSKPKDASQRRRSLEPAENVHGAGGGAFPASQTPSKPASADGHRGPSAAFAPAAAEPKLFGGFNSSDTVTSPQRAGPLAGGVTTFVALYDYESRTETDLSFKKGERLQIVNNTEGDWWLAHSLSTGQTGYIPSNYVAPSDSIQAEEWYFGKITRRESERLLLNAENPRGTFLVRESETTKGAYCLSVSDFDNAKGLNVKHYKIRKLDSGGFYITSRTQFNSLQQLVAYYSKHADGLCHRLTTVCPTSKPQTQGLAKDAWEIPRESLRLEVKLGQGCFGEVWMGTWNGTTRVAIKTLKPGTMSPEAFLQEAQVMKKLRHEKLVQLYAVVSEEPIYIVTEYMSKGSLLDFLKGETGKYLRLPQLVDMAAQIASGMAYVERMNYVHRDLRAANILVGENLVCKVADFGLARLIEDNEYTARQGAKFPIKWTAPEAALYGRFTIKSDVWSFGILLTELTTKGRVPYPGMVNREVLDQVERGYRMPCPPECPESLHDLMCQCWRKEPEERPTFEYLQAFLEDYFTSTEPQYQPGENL
Chain of Tyrosine-protein kinase BTK (Homo sapiens) (Q06187 whole entry): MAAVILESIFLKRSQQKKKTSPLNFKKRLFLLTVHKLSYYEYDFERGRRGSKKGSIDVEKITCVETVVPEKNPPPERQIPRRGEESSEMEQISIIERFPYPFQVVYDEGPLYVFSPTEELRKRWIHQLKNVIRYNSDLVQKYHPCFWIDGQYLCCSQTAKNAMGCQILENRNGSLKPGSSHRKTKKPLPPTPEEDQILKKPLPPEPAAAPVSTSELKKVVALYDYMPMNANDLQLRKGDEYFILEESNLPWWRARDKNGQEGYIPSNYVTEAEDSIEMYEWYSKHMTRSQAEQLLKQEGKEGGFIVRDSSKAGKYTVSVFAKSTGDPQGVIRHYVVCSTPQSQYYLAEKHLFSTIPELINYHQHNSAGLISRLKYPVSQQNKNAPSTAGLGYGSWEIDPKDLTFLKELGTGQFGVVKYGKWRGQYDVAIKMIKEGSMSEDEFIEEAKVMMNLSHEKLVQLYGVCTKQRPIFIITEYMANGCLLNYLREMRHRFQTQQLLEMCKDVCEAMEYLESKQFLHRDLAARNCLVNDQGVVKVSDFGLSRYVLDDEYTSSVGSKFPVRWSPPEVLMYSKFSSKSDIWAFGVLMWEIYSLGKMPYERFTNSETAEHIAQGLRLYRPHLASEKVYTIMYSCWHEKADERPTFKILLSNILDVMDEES

In the case of `Cc1ccc(-c2nn(C(C)(C)C)c3ncnc(N)c23)cc1`, the Activity was 59.7% with Platelet [1] and 67.1% in the assay on Platelet [3]. For the same compound, in the assay with Platelet [2], the Time is on record as 26.5 s.
For the compound `C/C(O)=C(\C#N)C(=O)Nc1cc(Br)ccc1Br`, the Activity in the assay on Platelet [1] is listed as 66.3%; in the assay on Platelet [3] it was 68.7%. Further, the Time with Platelet [2] was 24.3 s.
As to `Oc1cc(O)c2c(c1)O[C@@]1(c3ccc(O)c(O)c3)Oc3cc(O)c4c(c3[C@@H]2[C@H]1O)O[C@H](c1ccc(O)c(O)c1)[C@H](O)[C@H]4c1c(O)cc(O)c2c1O[C@H](c1ccc(O)c(O)c1)[C@H](O)C2` [CINNAMTANNIN B1], the Activity was 74.6% in the assay with Platelet [4]; 50% in [5]; 81.9% in the assay on Platelet [6]; 71.8% with Platelet [9]; 43.7% with Platelet [10]; 15% with Platelet [12]. Further, the Activity is 80.6% in the assay on Platelet [13]; 49% with Platelet [14]; 90% in assay [17]; 9.5% with Platelet [18]; 77% in the assay with Platelet [19]; 42.1% in the assay on Platelet [22]. Besides, the Activity with Platelet [23] came out at 40.3%; in the assay with Platelet [26], 9%; in the assay on Platelet [27] it was 48.1%. Moreover, the Time with Platelet [7] turned out to be 9.8 s; in the assay on Platelet [15] it was 15 s; with Platelet [16] it was 15.6 s; in the assay on Platelet [21], 9.2 s; in the assay on Platelet [24], 10.6 s; in the assay on Platelet [25], 9.1 s. The result (in [8]; in the assay with Platelet [11]; in assay [20]) was Active. Moreover, in the assay on Platelet [28], the result was inactive.
Consider `COc1cc2c(c(OC)c1OC)-c1ccc(OC)c(=O)cc1[C@@H](NC(C)=O)CC2` [COLCHICINE], for which the Activity with Platelet [6] is on record as 71.2%; in the assay on Platelet [14] it was 59%. Further, the Time in the assay on Platelet [21] stood at 9.3 s.
